Source: ChEMBL document CHEMBL1153546, “Pharmacokinetics of telbivudine in subjects with various degrees of renal impairment” (Antimicrob Agents Chemother, 2007)

Assays:
[1] = Cmax in patient with end-stage renal disease at 200 mg, po administered as two single doses 2 hrs before dialysis separated by 1 week washout period; type: ADME, organism-based; design: dose 200 mg, route oral; conditions: human, in vivo
Method in brief: (§1)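 Plasma telbivudine after one oral dose, sampled predose through 48 h and quantified by validated LC-MS/MS (LLOQ 10 ng/ml, transition 243.0→127.1 m/z). Cmax was read directly from the observed concentration-time data.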

[2] = Cmax in patient with end-stage renal disease at 200 mg, po administered as two single doses within 2 hrs of after completion of dialysis separated by 1 week washout period; type: ADME, organism-based; design: dose 200 mg, route oral; conditions: human, in vivo; method in brief: as §1
[3] = AUC (0 to t) in human with normal renal function at 600 mg, po administered as single dose; type: ADME, organism-based; conditions: plasma
Method in brief: (§2)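 Single oral telbivudine dose. Heparinized blood was drawn predose and up to 48 h postdose, with extra paired dialyzer samples for predialysis dosing. Plasma was stored at –20°C and assayed by validated HPLC-MS/MS (LLOQ 10 ng/ml, range 10–5,000 ng/ml). Noncompartmental analysis: AUC0-t by linear trapezoidal rule to last measurable concentration; AUC0-∞ = AUC0-t + Ct/kel.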

[4] = AUC (0 to t) in patient with mild renal impairment at 600 mg, po administered as single dose; type: ADME, organism-based; conditions: human, plasma; method in brief: as §2
[5] = AUC (0 to t) in patient with moderate renal impairment at 400 mg, po administered as single dose; type: ADME, organism-based; conditions: human, plasma; method in brief: as §2
[6] = AUC (0 to t) in patient with severe renal impairment at 200 mg, po administered as single dose; type: ADME, organism-based; conditions: human, plasma; method in brief: as §2
[7] = Renal clearance in human with normal renal function at 600 mg, po administered as single dose; type: ADME, organism-based, Kidney; conditions: in vivo, read-out: CL_renal (converted)
Method in brief: (§3)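 Renal clearance = Au0-t/AUC0-t, where Au0-t is the cumulative unchanged drug in urine collected over 0–48 h. Plasma and urine were assayed by validated HPLC-MS/MS after a single oral dose.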

[8] = Renal clearance in patient with mild renal impairment at 600 mg, po administered as single dose; type: ADME, organism-based, Kidney; conditions: human, in vivo, read-out: CL_renal (converted); method in brief: as §3
[9] = Renal clearance in patient with moderate renal impairment at 400 mg, po administered as single dose; type: ADME, organism-based, Kidney; conditions: human, in vivo, read-out: CL_renal (converted); method in brief: as §3
[10] = Renal clearance in patient with severe renal impairment at 200 mg, po administered as single dose; type: ADME, organism-based, Kidney; conditions: human, in vivo, read-out: CL_renal (converted)
Method in brief: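 Single oral dose. Urine was collected at –2–0 h and over 0–4, 4–8, 8–12, 12–24 and 24–48 h; plasma was sampled over 48 h. Both matrices were assayed by HPLC-MS/MS (urine LLOQ 30 ng/ml, plasma LLOQ 10 ng/ml). Renal clearance = cumulative urinary unchanged drug (Au0-t) / AUC0-t, with AUC by the linear trapezoidal rule.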

[11] = test system: Homo sapiens; experiment: Plasma clearance in human with normal renal function at 600 mg, po administered as single dose; type: ADME, organism-based; conditions: in vivo
Method in brief: (§4)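 Apparent total oral plasma clearance (CL/F) = dose/AUC0-∞. AUC was obtained noncompartmentally from plasma LC-MS/MS concentrations sampled up to 48 h after a single oral dose.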

[12] = Plasma clearance in patient with mild renal impairment at 600 mg, po administered as single dose; type: ADME, organism-based; conditions: human; method in brief: as §4
[13] = Plasma clearance in patient with moderate renal impairment at 400 mg, po administered as single dose; type: ADME, organism-based; conditions: human; method in brief: as §4
[14] = Plasma clearance in patient with severe renal impairment at 200 mg, po administered as single dose; type: ADME, organism-based; conditions: human; method in brief: as §4
[15] = Plasma clearance in patient with end-stage renal disease at 200 mg, po administered as two single doses 2 hrs before dialysis separated by 1 week washout period; type: ADME, organism-based; conditions: human; method in brief: as §4
[16] = Plasma clearance in patient with end-stage renal disease at 200 mg, po administered as two single doses within 2 hrs of after completion of dialysis separated by 1 week washout period; type: ADME, organism-based; conditions: human; method in brief: as §4
[17] = Mean cumulative urine excretion level in human with normal renal function at 600 mg, po administered as single dose; type: ADME, organism-based; conditions: read-out: Activity
Method in brief: (§5)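 Urine collected at –2 to 0 h predose and at 0–4, 4–8, 8–12, 12–24 and 24–48 h after a single oral dose. Unchanged telbivudine measured by validated HPLC-MS/MS (LLOQ 30 ng/ml, calibration 30–5,000 ng/ml), and amounts were summed cumulatively.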

[18] = Mean cumulative urine excretion level in patient with mild renal impairment at 600 mg, po administered as single dose; type: ADME, organism-based; conditions: human, read-out: Activity; method in brief: as §5
[19] = Mean cumulative urine excretion level in patient with moderate renal impairment at 400 mg, po administered as single dose; type: ADME, organism-based; conditions: human, read-out: Activity; method in brief: as §5
[20] = Mean cumulative urine excretion level in patient with severe renal impairment at 200 mg, po administered as single dose; type: ADME, organism-based; conditions: human, read-out: Activity; method in brief: as §5
[21] = Oral bioavailability in human with normal renal function; type: ADME, organism-based; conditions: in vivo
[22] = test system: Homo sapiens; experiment: Dialytic clearance in patient with end-stage renal disease at 200 mg, po administered as single dose 2 hrs before dialysis; type: ADME, organism-based; conditions: in vivo
Method in brief: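 Dose given 2 h before a 3.5–4 h hemodialysis session. Paired pre- and postdialyzer plasma samples were taken at start, mid and end of dialysis. CLHD = [(QA×CA) – (QV×CV)]/CA, where QA and QV are dialyzer inflow and outflow blood rates and CA and CV are the paired concentrations.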

[23] = test system: HepG2; experiment: Metabolic stability in human HepG2 cells assessed as Telbivudine triphosphate half life; type: ADME, cell-based
[24] = Plasma clearance in human with normal renal function; type: ADME, organism-based
[25] = test system: Hepatitis B virus; experiment: Antiviral activity against HBV in HBeAg-positive patient with chronic viral infection assessed as log reduction of serum viral DNA copies/ml at 60 mg/day after 6 to 12 weeks; type: functional
[26] = Cmax in human with normal renal function at 600 mg, po administered as single dose; type: ADME, organism-based; design: dose 600 mg, route oral; conditions: in vivo; method in brief: as §1
[27] = test system: HepG2; experiment: Cmax for Telbivudine triphosphate in HepG2 cells after 10 uM Telbivudine treatment; type: ADME, cell-based; conditions: human, hepg2, 10 µM; read-out: Cmax_triphosphate
[28] = Terminal half life in healthy human at 200 to 800 mg/day administered as single dose; type: ADME, organism-based; conditions: in vivo, read-out: beta t1/2 (converted)
[29] = test system: Hepatitis B virus; experiment: Antiviral activity against HBV in HBeAg-positive patient with chronic viral infection assessed as log reduction of serum viral DNA copies/ml at 60 mg/day after 4 weeks; type: functional

For `Cc1cn([C@@H]2C[C@@H](O)[C@H](CO)O2)c(=O)[nH]c1=O` [TELBIVUDINE], the Cmax [1] was 1200 ng/mL, the Cmax [2] was 2100 ng/mL and the AUC(0-t) [3] was 26500 ng·h/mL. It also gave an AUC(0-t) [4] of 29200 ng·h/mL, an AUC(0-t) [5] of 30100 ng·h/mL and an AUC(0-t) [6] of 25300 ng·h/mL. It also gave a CL renal [7] of 127 mL/min, a CL renal [8] of 83.3 mL/min and a CL renal [9] of 43.3 mL/min. For the same molecule, the CL renal [10] was 11.7 mL/min, the CL [11] was 7.6 L/h and the CL/F [12] was 345 mL/min. The CL/F [13] was 227 mL/min, the CL/F [14] was 118 mL/min and the CL/F [15] was 81.7 mL/min. For the same molecule, the CL/F [16] was 60 mL/min, the dose excreted [17] was 31.5% and the dose excreted [18] was 23.6%. It also gave a dose excreted [19] of 19.8%, a dose excreted [20] of 8% and a bioavailability [21] of 52%. For the same molecule, the CL [22] was 13.3 L/h, the t1/2 [23] was 15 h and the clearance [24] was 200 mL/min. It also gave an Activity [25] of 6 mL⁻¹, a Cmax [26] of 3400 ng/mL and a Cmax [27] of 30 µM. It also gave a half-life [28] of 40 h and an Activity [29] of 3.6 mL⁻¹.
